The record followed here is PubChem BioAssay.

Inconclusive results are not listed. Calls of active or inactive are those of the source.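 The calls were made as follows, unless noted: active = viability at or below 27.92% in each of two runs, the all-compound median minus 4 SD; inconclusive = no clear call, values can overlap the other calls; inactive = the rest.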

Assay [1] can be described thus: OD615 S. cerevisiae growth inhibition, permissive medium, pilot counter-assay, permissive growth control for S. cerevisiae lifespan shortening project (AID 705;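 active = growth inhibition above 25% in both replicates, a cutoff set 3 SD above the mean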). The settings on record: OD615, 24 h, at 10 µM, hits give high values. The gist of the method:
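Material: engineered DeaD yeast; Compound: one dose 10 µM, DMSO 0.25% final; Detection: absorbance (optical density) at 615 nm; Buffer or medium: permissive raffinose/galactose medium; Timing: 24 h exposure, 30 °C.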

The nature of assay [2]: Restrictive medium S. cerevisiae growth inhibition, OD615, pilot screen of yeast lifespan reduction project, restrictive growth control (AID 706;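 active = growth inhibition above a set limit, 3 SD over mean compound inhibition, in both replicates, cut at about 43% in these data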;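 also: modified DeaD lifespan yeast strain shifted to restrictive glucose medium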). The settings on record: OD615, 48 h, at 10 µM, hits give high values. The method in brief: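 Buffer or medium: restrictive glucose medium (CSMM-D); test system: modified S. cerevisiae; doses: single dose of 10 µM compound final, 0.25% DMSO; schedule: 48 h compound exposure at 30 °C; detection: absorbance (optical density) measured at 615 nm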

Assay [3] in a line: viability gain of MRP-1-high H69AR cells under doxorubicin, pilot screen, MRP-1 activator project, CellTiter-Glo, duplicate (AID 807;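 active = viability increase at or above a cutoff of the median across tested compounds plus 3 SD, cut at about 8.5% in these data, passing the limit was not always enough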;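 also: compound pretreatment 18-22 h then 72 h combined with doxorubicin; 0% = doxorubicin alone and 100% = vehicle without doxorubicin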). The settings on record: H69AR viability with doxorubicin, CellTiter-Glo luminescence; at 10 µM; hits give high values. For orientation: ATP-based viability assays read luminescence as a measure of living cells.
Assay [4] in a line: growth suppression of beta-catenin knockout HCT116, pilot screen, human colon tumor cells (AID 823;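 active = cell viability at or below a set limit in both duplicate runs, the limit being the all-compound median minus 4 SD, cut at about 23% in these data, passing the limit was not always enough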;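 also: 0% = wells killed by 20 µM Hyamine and 100% = untreated DMSO cell wells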). The settings on record: CellTiter-Glo, 60 h, at 10 µM, hits give low values.
The nature of assay [5]: growth suppression of PTEN-deleted HCT116, pilot screen, cell-based, HCT116 clonal line, CellTiter-Glo (AID 824).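 Also: 0% = 20 µM Hyamine control and 100% = vehicle cell control.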 The note with it: 60 h, at 10 µM, hits give low values.
A short description of assay [6]: inhibitors of the yeast RAM network, pilot screen, dse1pr::URA3 reporter, 5-FOA selection (AID 869;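 active = inhibition over a set limit, the all-compound mean plus 3 SD, in both replicate runs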;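 also: 0% = DMSO wells with no growth and 100% = 10 µM 1-NA-PP1 with full growth; RAM network block rescues cells from 5-FOA so hits raise OD615 growth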). The settings on record: S. cerevisiae dse1pr::URA3 5-FOA growth, OD615, 2 d, at 10 µM, hits give high values.
A short description of assay [7]: RAM signaling pathway blockade in yeast – S. cerevisiae, Pdr1DBD-CYC8 efflux-inhibited sensitized strain, primary screen (AID 1298;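 active = RAM network inhibition above 8.4% in each of two replicates, 3 SD over the compound average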;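 also: 0% = DMSO untreated cells without growth and 100% = 10 µM 1-NA-PP1 full growth; higher means more yeast growth rescued from 5-FOA killing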). The note with it: S. cerevisiae cbk1-as DSE1-URA3 strain, 5-FOA growth OD615, 2 d; at 50 µM; hits give high values.

For the molecule `O=C(O)C1CSC(c2cccnc2)N1` (centres undefined), the values for the growth inhibition in assay [1] and in assay [2] were -3.98% (inactive) and -8.32% (inactive), respectively. For the same molecule, the viability increase in assay [3] was -1.05% (inactive). Further, the results for the viability in assay [4] and in assay [5] were 99.3% (inactive) and 106% (inactive), respectively. Moreover, the inhibition – broadly, the change of the read-out against control, counted positive when it falls – in assay [6] was 3.04% (inactive). Moreover, the RAM network inhibition in assay [7] is 2.35% (inactive).
Consider `O=c1cccc2n1CC1CC2CN(C(c2ccccc2)c2sc3ncnn3c2O)C1` (centres undefined), for which the results for the growth inhibition in assay [1] and in assay [2] were 4.58% (inactive) and 3.32% (inactive), respectively. In addition, in assay [3], the viability increase was -1.49% (inactive). For the same molecule, the viability (commonly a read-out of living cells in per cent, often relative to untreated cells) in assay [4] was 93.8% (inactive); in assay [5] it was 96.8% (inactive). For the same molecule, the inhibition in assay [6] was 1.01% (inactive). The RAM network inhibition in assay [7] is 1.32% (inactive).
As for `CN1CCN(c2ncnc3ccc(Br)cc23)CC1`, the growth inhibition is -1.88% (inactive) in assay [1] and 5.46% (inactive) in assay [2]. For the same molecule, the viability increase in assay [3] is -1.88% (inactive). The viability in assay [4] was 94.2% (inactive); in assay [5] it was 98.4% (inactive). For the same molecule, in assay [6], the inhibition is -0.575% (inactive). In addition, the RAM network inhibition in assay [7] was 2.92% (inactive).
Regarding `CN(C)C(=O)Oc1ccc(C(=O)c2ccccc2)cc1`, the growth inhibition is -2.66% (inactive) in assay [1] and 5.16% (inactive) in assay [2]. For the same molecule, the viability increase in assay [3] was 1.59% (inactive). The viability is 101% (inactive) in assay [4] and 95.1% (inactive) in assay [5]. The inhibition in assay [6] was 0.43% (inactive). The RAM network inhibition in assay [7] was 0.92% (inactive).
As to `O=c1c2ccccc2nc(-c2cccs2)n1-c1cnccn1`, the growth inhibition in assay [1] was -10.5% (inactive); in assay [2], -2.03% (inactive). The viability increase in assay [3] is -1.4% (inactive). The viability was 99.7% (inactive) in assay [4] and 96.3% (inactive) in assay [5]. In addition, the inhibition in assay [6] is 2.33% (inactive). For the same molecule, the RAM network inhibition in assay [7] was 2.35% (inactive).
`CCCOC(=O)COc1cc(C)cc2oc(=O)c3c(c12)CCC3`: the growth inhibition in assay [1] was -10.1% (inactive); in assay [2], -13.8% (inactive). Besides, the viability increase in assay [3] is 1.68% (inactive). Also, the viability is 88% (inactive) in assay [4] and 86.1% (inactive) in assay [5]. In addition, the inhibition in assay [6] is 1.03% (inactive). For the same molecule, the RAM network inhibition in assay [7] was 4.39% (inactive).
As for `CC(C)CC1C(C#N)=C(N)Oc2c1c(=O)oc1ccccc21` (centres undefined), the growth inhibition was -12.7% (inactive) in assay [1] and -16.4% (inactive) in assay [2]. Moreover, in assay [3], the viability increase was -0.17% (inactive). Also, the viability in assay [4] is 102% (inactive); in assay [5] it was 99.8% (inactive). In addition, the inhibition in assay [6] was 1.71% (inactive). Also, the RAM network inhibition in assay [7] was 8.07% (inactive).
Turning to `CCOc1ccccc1C1SCC(=O)Nc2c1c(=O)[nH]n2C(CC)CC` (centres undefined), the growth inhibition was -3.42% (inactive) in assay [1] and -8.7% (inactive) in assay [2]. In addition, the viability increase in assay [3] is -0.06% (inactive). The viability in assay [4] is 93.5% (inactive); in assay [5] it was 93.3% (inactive). Also, the inhibition in assay [6] is 1.07% (inactive). Further, in assay [7], the RAM network inhibition was 0.37% (inactive).
For the molecule `C=Cn1ccnc1P(=S)(c1nccn1C=C)C1CCCCC1`, the results for the growth inhibition in assay [1] and in assay [2] were 0.2% (inactive) and -2.3% (inactive), respectively. Also, the viability increase in assay [3] was -1.76% (inactive). The figures for the viability in assay [4] and in assay [5] were 92.3% (inactive) and 93.1% (inactive), respectively. In assay [6], the inhibition was 0.82% (inactive). For the same molecule, in assay [7], the RAM network inhibition is 3.48% (inactive).
Turning to `Nc1ccc(S(=O)(=O)N2CCCCC2c2cccnc2)cc1` (centres undefined), the growth inhibition in assay [1] was -3.15% (inactive); in assay [2], 0.935% (inactive). Besides, the viability increase in assay [3] was -0.96% (inactive). Besides, the viability in assay [4] was 103% (inactive); in assay [5], 104% (inactive). For the same molecule, in assay [6], the inhibition was 0.625% (inactive). Further, the RAM network inhibition in assay [7] is -0.2% (inactive).
Turning to `COc1cc(CN2CC3CC(C2)c2cccc(=O)n2C3)cc(OC)c1OC` (centres undefined), the growth inhibition in assay [1] was -11.8% (inactive); in assay [2], -4.6% (inactive). The viability increase in assay [3] was -2.25% (inactive). Also, the viability in assay [4] was 104% (inactive); in assay [5] it was 109% (inactive). The inhibition in assay [6] was 2.42% (inactive). Further, the RAM network inhibition in assay [7] was 0.85% (inactive).
With `CN(C)c1ccc(CN2CC=C(c3ccc(F)cc3)CC2)cc1`, the growth inhibition in assay [1] is -15.2% (inactive); in assay [2] it was -10.7% (inactive). Further, the viability increase in assay [3] is -2.99% (inactive). Besides, the viability in assay [4] was 86.6% (inactive); in assay [5], 96.5% (inactive). Further, the inhibition in assay [6] is 1.31% (inactive). Also, in assay [7], the RAM network inhibition is 1.92% (inactive).
Consider `O=c1cccc2n1CC1CC2CN(Cc2ccc3c(c2)OCO3)C1` (centres undefined), for which the growth inhibition in assay [1] was -5.27% (inactive); in assay [2], 2.45% (inactive). Besides, the viability increase in assay [3] was -2.71% (inactive). In addition, the viability in assay [4] was 98.1% (inactive); in assay [5], 94.6% (inactive). Besides, the inhibition in assay [6] is 0.6% (inactive). The RAM network inhibition in assay [7] was -0.2% (inactive).
On to `COc1ccccc1N=Cc1c(O)n(C)c(=O)n(C)c1=O`, for which the growth inhibition was -6.69% (inactive) in assay [1] and 1.98% (inactive) in assay [2]. The viability increase in assay [3] is 0.23% (inactive). For the same molecule, the viability in assay [4] is 87.1% (inactive); in assay [5], 99.6% (inactive). For the same molecule, the inhibition in assay [6] is -0.295% (inactive). Further, in assay [7], the RAM network inhibition was 2.71% (inactive).
Turning to `CN1CSC(=S)N(C)C1`, the growth inhibition in assay [1] was 51.5% (active); in assay [2], 63.5% (active). For the same molecule, the viability increase in assay [3] is -7.69% (inactive). The viability in assay [4] was 13.9% (active); in assay [5], 19.6% (active). Further, the inhibition in assay [6] is -0.745% (inactive). The RAM network inhibition in assay [7] is -1.87% (inactive).
Regarding `O=c1c2ccccc2nc(-c2ccco2)n1-c1ccccn1`, the growth inhibition in assay [1] was -12.2% (inactive); in assay [2], -7.09% (inactive). The viability increase in assay [3] was -0.82% (inactive). In addition, the figures for the viability in assay [4] and in assay [5] were 107% (inactive) and 95.2% (inactive), respectively. Further, the inhibition in assay [6] is 1.16% (inactive). Moreover, the RAM network inhibition in assay [7] is 3.37% (inactive).
Regarding `O=C(NC1(C(F)(F)F)Oc2ccccc2O1)N1CCC2(CC1)OCCO2`, the figures for the growth inhibition in assay [1] and in assay [2] were -4.29% (inactive) and 1.45% (inactive), respectively. Also, the viability increase in assay [3] was -5.11% (inactive). Also, the viability in assay [4] is 51.5% (inactive); in assay [5], 79.8% (inactive). The inhibition in assay [6] was 0.465% (inactive). In addition, in assay [7], the RAM network inhibition is 0.45% (inactive).
Consider `CC(=O)c1cccc(NC2=NCC(C)S2)c1` (centres undefined), for which the growth inhibition in assay [1] was -9.46% (inactive); in assay [2], -13.1% (inactive). Besides, the viability increase in assay [3] was -0.51% (inactive). Further, the viability in assay [4] was 106% (inactive); in assay [5], 93.9% (inactive). Besides, in assay [6], the inhibition was 2.77% (inactive). Moreover, the RAM network inhibition in assay [7] is 2.41% (inactive).
For `Nc1ccccc1C(=O)c1ccccc1`, the growth inhibition was -0.69% (inactive) in assay [1] and -1.46% (inactive) in assay [2]. In addition, the viability increase in assay [3] was -1.42% (inactive). Moreover, the viability in assay [4] was 90.9% (inactive); in assay [5] it was 88.7% (inactive). Moreover, the inhibition in assay [6] was 0.55% (inactive). Also, the RAM network inhibition in assay [7] is 2.5% (inactive).
With `CN(C(=O)Oc1cccc2cccnc12)c1ccccc1`, the figures for the growth inhibition in assay [1] and in assay [2] were -2.11% (inactive) and 3.21% (inactive), respectively. The viability increase in assay [3] was -0.61% (inactive). Besides, the viability is 91% (inactive) in assay [4] and 90.1% (inactive) in assay [5]. Moreover, in assay [6], the inhibition is 0.415% (inactive). Besides, in assay [7], the RAM network inhibition is 2.67% (inactive).
As to `O=C(CN1CC(c2ccccc2)CC1=O)Nc1ccccc1` (centres undefined), the growth inhibition in assay [1] was -20.4% (inactive); in assay [2] it was -12.7% (inactive). In assay [3], the viability increase was -1.8% (inactive). The viability in assay [4] was 106% (inactive); in assay [5] it was 95.4% (inactive). Besides, the inhibition in assay [6] is 1.06% (inactive). For the same molecule, the RAM network inhibition in assay [7] is 4.01% (inactive).
On to `CC(=O)Nc1ccc(OC(=O)N(C)c2ccccc2)cc1`, for which the growth inhibition is 1.69% (inactive) in assay [1] and -3.19% (inactive) in assay [2]. In assay [3], the viability increase was 0.24% (inactive). In addition, the viability in assay [4] was 105% (inactive); in assay [5], 100% (inactive). For the same molecule, in assay [6], the inhibition was 3.04% (inactive). The RAM network inhibition in assay [7] was 3.59% (inactive).
